Tn6 DDE FP: inhibitors of Tn6 peptide binding to fibrin DD(E), primary screen, biochemical, fluorescence polarization, human fibrin, Tn6 probe. Fibrinogen beta chain (Homo sapiens), P02675. inhibition, % at 8.3 µM. AID 720509, 2013. Fibrin DD(E) TRITC-Tn6 fluorescence polarization displacement. 370,000 tested, 0.21% active;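 active = inhibition above a per-campaign cutoff: mean of compounds within control limits plus 3 SD, cut at about 15% in these data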
ABHD4 inh: ABHD4 inhibitors, primary screen, biochemical, fluorescence polarization, mouse; (Lyso)-N-acylphosphatidylethanolamine lipase (Mus musculus), Q8VD66; purified mABHD4, FP-Rh probe fluorescence polarization; inhibition, % at 8.92 µM; 370,000 tested, 0.54% active; AID 720543, 2013;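 active = inhibition exceeding the mean over every tested compound plus 3 SD, cut at about 30% in these data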
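System: mouse ABHD4 enzyme, wild type / Medium: HEPES pH 7.0, NaCl, Pluronic buffer / Reagent: FP-Rh activity-based fluorescent probe / Control set: S159A mutant high control, sample median low control / Detection: fluorescence polarization with parallel and perpendicular emission, 525/598 nm / Schedule: 45 min + 60 min at 25 °C / Compound dosing: 8.92 µM, single dose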
TCR-CD3 inh: inhibitors of human TCR-CD3 interaction, primary screen, biochemical, fluorescence, TAMRA-labeled TCR probe | inhibition, % at 9.4 µM | 360,000 tested, 0.37% active | T-cell receptor (TCR); in the data active = inhibition above about 19%;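 note: recombinant mutant TCR 2C K166C tagged with TAMRA read by polarization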
SIAE primary: human SIAE inhibitors, primary screen, biochemical, fluorescence polarization, FP-Rh probe, 1536-well HTS; AID 1053197, 2014; Sialate O-acetylesterase (Homo sapiens), Q9HAT2; inhibition, % at 9.66 µM; SIAE FP-Rh probe binding; 370,000 tested, 0.69% active;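 active = inhibition above a cutoff: mean of compounds within the control limits plus 3 SD of those, cut at about 17% in these data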
Target sequence (Q9HAT2 whole entry, looked up): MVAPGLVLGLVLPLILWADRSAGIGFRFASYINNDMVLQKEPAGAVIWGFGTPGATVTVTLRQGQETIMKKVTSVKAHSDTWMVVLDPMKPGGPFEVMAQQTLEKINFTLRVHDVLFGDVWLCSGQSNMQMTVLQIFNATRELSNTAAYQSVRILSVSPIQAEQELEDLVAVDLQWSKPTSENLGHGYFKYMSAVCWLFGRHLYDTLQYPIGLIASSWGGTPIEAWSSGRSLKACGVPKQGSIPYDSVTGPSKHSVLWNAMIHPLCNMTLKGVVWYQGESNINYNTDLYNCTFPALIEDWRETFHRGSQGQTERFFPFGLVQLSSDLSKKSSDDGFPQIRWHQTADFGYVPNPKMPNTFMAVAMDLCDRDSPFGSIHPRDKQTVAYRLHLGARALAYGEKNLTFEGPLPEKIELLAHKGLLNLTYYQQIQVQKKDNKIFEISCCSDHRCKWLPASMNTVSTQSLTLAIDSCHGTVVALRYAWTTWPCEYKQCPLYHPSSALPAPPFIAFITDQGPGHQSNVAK
Tn7 DDE FP: inhibitors of Tn7 peptide binding to fibrin DD(E), primary screen, biochemical, fluorescence polarization, human fibrin, Tn7 probe; Fibrinogen beta chain (Homo sapiens), P02675; FP displacement of FITC-Tn7 peptide from fibrin DD(E); 0% = median of compound wells per plate; inhibition, % at 8.3 µM; 370,000 tested, 0.13% active; AID 720508, 2013;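 active = inhibition above the mean of compounds falling within the control limits plus 3 SD of them, cut at about 14% in these data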
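Test system: human clot-derived fibrin DD(E) complex / Quantity: 2 µM final DD(E) protein / Incubation: 10 min plus 3 h, room temperature / Measured by: fluorescence polarization / Benchmarks: high control of 10 µM Aha-Tn7 peptide / Replicates: singlicate testing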
HTRA1 inhibitor: HTRA1 serine protease inhibitors, primary screen, biochemical, fluorescence polarization, HTS | inhibition, % at 5.96 µM | recombinant HTRA1, FP-rhodamine activity-based probe | AID 504803, 2011 | 340,000 tested, 0.5% active | Q92743; in the data active = inhibition above about 36%
HTRA1 conf: HTRA1 protease inhibitors, retest, confirmation, biochemical, fluorescence polarization; 1,600 tested, 66% active; shares compounds with HTRA1 inhibitor; AID 540248, 2011; recombinant HTRA1, FP-rhodamine activity-based probe; inhibition, % at 5.96 µM;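 active = mean inhibition over three repeats above a set limit taken from the earlier primary screen, cut at about 37% in these data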;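 note: inhibitors block probe binding so polarization drops and inhibition rises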
Large screens that a line does not name were inactive (follow-up assays come after a bar, where shown). In the library only some 1.8% were active in any assay of this set; here they are far more common.

Cc1[nH]c2ccccc2c1/C=N/NC(=O)c1cccc(S(=O)(=O)Nc2cccc(C(F)(F)F)c2)c1	SIAE primary 18.8
CCCCNC(=O)C[C@H]1C[C@@]2(C(=O)OC)C(=C[C@H](C3CCCC3)O[C@@H]2C)N(CCc2ccc(OC)c(OC)c2)C1=O	none (no result: TCR-CD3 inh, HTRA1 inhibitor)
Nc1ccccc1Sc1nc2ccccc2[nH]1	SIAE primary 18.2
COc1ccc2c(c1)c(=O)oc1c(C)c(OCc3cc(C(=O)O)oc3C)ccc12	ABHD4 inh 31.9
COC(=O)C(NC(=O)c1ccccc1)=C1C=C(C)OC(C)=C1	SIAE primary 18.4
CN(CCCOC(=O)c1cc2ccccc2o1)C1CN(Cc2cn(Cc3ccccc3Cl)nn2)S(=O)(=O)C1 (stereo not drawn)	none (no result: TCR-CD3 inh, HTRA1 inhibitor)
Cc1ccc(Nc2nc(-c3c(C)nc4ccccn34)cs2)cc1	ABHD4 inh 34.9
Cc1[nH]c2ccccc2c1C(=O)c1c(N)[nH]c(C(=O)c2ccc(Br)cc2)c1-c1ccc(Br)cc1	none (no result: HTRA1 inhibitor)
C=CCNC(=O)c1ccsc1N	Tn6 DDE FP 16.6 (no result: HTRA1 inhibitor)
NS(=O)(=O)c1ccc2c(c1)C1C=CCC1C(C1CC=CCC1)N2 (stereo not drawn)	HTRA1 inhibitor 63.9 | HTRA1 conf 37.6
COC(=O)C1CN(Cc2cn(CCC3OCCO3)nn2)CCS(=O)(=O)N1Cc1ccc(F)cc1 (stereo not drawn)	none (no result: TCR-CD3 inh, HTRA1 inhibitor)
CCn1c2ccccc2c2cc(NC(=O)CSc3nnc(-c4cccc(Cl)c4)o3)ccc21	SIAE primary 26.8
O=C(Nc1ccc(Cl)cc1)Nc1ccc2c(c1)N1CCN=C1S2	SIAE primary 18.8
Cc1cc(O)c(C=O)c2c1C(=O)Oc1c(CO)c(O)c3c(c1O2)C(O)OC3=O (stereo not drawn)	HTRA1 inhibitor 41.1 (no result: Tn6 DDE FP, ABHD4 inh, TCR-CD3 inh, SIAE primary, Tn7 DDE FP)
COc1ccccc1CCC[C@@H](CCS(=O)(=O)C(C)C)CC1CCCCC1	none (no result: TCR-CD3 inh, HTRA1 inhibitor)
S=c1[nH]nc(Nc2ccc(Cl)cc2)s1	none
COc1ccc(S(=O)(=O)Nc2ccc(O)c3ccccc23)cc1	ABHD4 inh 36.9
O=C(Nc1ccc2c(c1)OCO2)c1cc2ncc(Br)cn2n1	SIAE primary 68.4
CC(=O)c1cc(O)c2ccccc2c1O	ABHD4 inh 38.6
COc1cccc(NC(=O)c2ccc(-c3ccc([N+](=O)[O-])cc3)o2)c1	none
Cc1ccc(-c2nc(Nc3cccc(O)c3)c3ccccc3n2)cc1	none
CN[C@H]1C[C@H]2c3[nH]c4c(-c5ccccc5)cccc4c3CCN2C[C@H]1[C@H](C)O	none (no result: HTRA1 inhibitor)
Cc1ccc(-n2c(SCC(=O)Nc3ccccc3-c3ccccc3)nnc2-c2cccnc2)cc1	none (no result: TCR-CD3 inh, HTRA1 inhibitor)
Cc1oc2cc([N+](=O)[O-])c(O)c([N+](=O)[O-])c2c1C(=O)c1ccc(Cl)cc1	none
NS(=O)(=O)c1ccc(N/N=C/c2ccc(C(=O)O)cc2)c([N+](=O)[O-])c1	none
O=C(NCc1cccs1)C1CCN(S(=O)(=O)c2ccc([N+](=O)[O-])cc2)CC1	none (no result: TCR-CD3 inh, HTRA1 inhibitor)
COc1cccc2sc(Nc3nc(-c4cc5ccccc5oc4=O)cs3)nc12	TCR-CD3 inh 19.0
C[C@@H]1COc2cc(N3CCSCC3)ccc2S(=O)(=O)N1C	none (no result: TCR-CD3 inh, HTRA1 inhibitor)
O=C(c1ccc(-c2cc(O)c3ncccc3c2)cc1)N1CCNCC1	HTRA1 inhibitor 62.5 | HTRA1 conf 49.5
CC(=O)O[C@]1(C(C)=O)CCC2C3C=C(C)C4=CC(=O)CC[C@]4(C)C3CC[C@@]21C (stereo partly drawn)	none
Cc1ccc(-c2noc(CCCC(=O)N3CCOCC3)n2)cc1	none
COc1ccc(/C=N\NC(=O)c2ccccc2Br)cc1COc1ccccc1	none
Cc1cc2nc(-c3ccc(SCC(=O)Nc4ccc(S(=O)(=O)NC5CC5)cc4)nc3)[nH]c2cc1C	Tn6 DDE FP 28.6
c1ccc(CC2CCN(c3nc4ccccc4n4nnnc34)CC2)cc1	TCR-CD3 inh 32.6

Screening results deposited in PubChem by The Scripps Research Institute Molecular Screening Center.
